# Screening data deposited in PubChem BioAssay by The Scripps Research Institute Molecular Screening Center.
# OX1R antag-1 – antagonists of human orexin 1 receptor (OX1R); actives 1.8% (n = 330,000); inhibition, % at 6.6 µM; O43613; OX1R-expressing cells, FRET antagonist read-out; in the data active = inhibition mostly above about 38%, no sharp cut-off; inactive = mostly below about 40%;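 also: 0% = agonist challenge alone and 100% = reference antagonist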
# GalR3 antagonist – blocks the human galanin receptor 3. actives 0.44% (n = 360,000). HEK293 GalR3-CNG cAMP membrane potential fluorescence; galR3 body fused to GalR1 C-terminus. O60755. inhibition, % at 3 µM. AID 651719;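 active = inhibition above the screen-wide average plus 3 SD, cut at about 13% in these data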;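 also: forskolin and galanin both at EC90 stimulate the cells; cAMP rise reported by CNG channel membrane potential dye signal; 0% = forskolin plus galanin with DMSO and 100% = forskolin alone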
# Target sequence (O60755 1-299 limits assumed): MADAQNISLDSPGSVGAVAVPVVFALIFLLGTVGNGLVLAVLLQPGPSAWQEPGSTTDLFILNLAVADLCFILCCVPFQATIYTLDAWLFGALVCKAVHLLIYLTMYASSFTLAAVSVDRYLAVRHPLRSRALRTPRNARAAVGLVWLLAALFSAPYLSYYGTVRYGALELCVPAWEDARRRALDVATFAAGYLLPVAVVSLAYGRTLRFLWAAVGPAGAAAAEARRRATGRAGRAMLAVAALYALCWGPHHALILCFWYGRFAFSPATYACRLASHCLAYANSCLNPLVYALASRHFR
# CHO parental Ca – signal in parental CHO cells, OX1R antagonist counter-screen. parental CHO-K1, ATP-induced calcium, Fluo-8 fluorescence. inhibition, % at 5.6 µM. actives 0.63% (n = 330,000);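 active = inhibition above that plate's mean sample inhibition plus 3 SD, cut at about 26% in these data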;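 also: 0% = ATP-challenged DMSO wells and 100% = DMSO wells without ATP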
#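 Test system: untransfected parental CHO cell line. Compound: one dose, 5.6 µM nominal. Detection: intracellular calcium via Fluo-8 no-wash fluorescent dye. Measure: % inhibition. Benchmarks: ATP-challenged DMSO wells low, unchallenged DMSO wells high.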
# GPR7 antag – human neuropeptides B/W receptor 1 antagonism; P48145; GPR7-expressing cells, fluorescence antagonist assay; inhibition, % at 4.4 µM; actives 1.1% (n = 290,000); AID 1861; in the data active = inhibition above about 16%, passing the limit was not always enough;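 also: cells stimulated with the agonist NPW; 0% = agonist with vehicle and 100% = vehicle without agonist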
# Target sequence (P48145 whole entry, looked up): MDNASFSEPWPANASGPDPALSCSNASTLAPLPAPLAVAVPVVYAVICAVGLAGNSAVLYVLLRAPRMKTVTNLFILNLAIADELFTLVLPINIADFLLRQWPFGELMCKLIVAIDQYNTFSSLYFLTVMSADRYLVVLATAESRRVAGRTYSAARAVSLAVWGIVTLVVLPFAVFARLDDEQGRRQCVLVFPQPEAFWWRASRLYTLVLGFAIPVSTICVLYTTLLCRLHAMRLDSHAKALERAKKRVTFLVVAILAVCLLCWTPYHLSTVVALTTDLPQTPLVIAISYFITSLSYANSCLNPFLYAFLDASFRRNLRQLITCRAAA
# OX1R antag-2 – human HCRTR1 antagonism; O43613; actives 0.43% (n = 330,000); CHO/OX1R cells, Fluo-8 calcium fluorescence, orexin A; inhibition, % at 5 µM; AID 434989;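 active = inhibition above its plate's threshold, mean inhibition of all tested compounds on the plate plus 3 SD, cut at about 37% in these data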;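 also: 0% = orexin A challenge wells and 100% = SB-334867-A antagonist wells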
# Numbers without * were called inactive; . = no result given. Sampled rows, rich in hits. Any-hit rate of the full collection: about 3.1%.
SMILES,OX1R antag-1,GalR3 antagonist,CHO parental Ca,GPR7 antag,OX1R antag-2
O=C(CCNS(=O)(=O)c1cccc2nsnc12)NCc1ccccc1,77*,6,-1,-9,-16
C#CC1(NC(=O)NCCCC)CCCCC1,4,-5,2,-13,-5
O=[N+]([O-])c1ccc(C[n+]2cccc3ccccc32)cc1,64,-3,1,-11,5
COCCCNC(=O)/C(C#N)=C1\N=C(NC(=O)c2cccs2)c2ccccc21,47*,-3,-4,-11,-17
CCOC(OCC)c1cn(Cc2ccc3c(c2)C(=O)c2ccccc2C3=O)nn1,76*,-9,-9,-5,-15
O=C(O)Cn1c(SCCOc2ccccc2)nc2ccccc21,43*,-5,-11,-5,8
CC(=O)Nc1nc(C)c(C(C)C)s1,2,7,9,1,-2
O=C(N=C1SC2CS(=O)(=O)CC2N1c1ccc(Cl)cc1Cl)C1CC1 (stereo not given),9,1,-10,-11,-4
CCCc1[nH]nc2c1C(c1cc(OC)cc(OC)c1)C(C#N)=C(N)O2 (stereo not given),5,-6,-15,5,-22
Cc1ccc(Cl)cc1N1CCN(S(=O)(=O)N2CCCCC2)CC1,15,-1,-25,23*,-41
O=C(C1=C(O)C(=O)N(CCN2CCOCC2)C1c1ccccn1)c1cccs1 (stereo not given),59*,2,3,-6,-5
CCCCN(C=O)c1c(CC)nc2ccc(C(=O)N3CCCCC3)cn12,.,-2,.,.,.
CCOc1ccc2nc(-c3ccccc3)nc(SCC(=O)OC)c2c1,3,-9,-15,-14,-18
Cc1nc(NC(=O)C(C)Oc2cccc(Cl)c2)sc1C(=O)N(C)C (stereo not given),12,-11,-3,-5,-4
CCCCCCCCN1C(=O)[C@H](CC(=O)N2CCSCC2)C[C@@]2(C(=O)OCC)CCCC=C12,.,-2,.,.,.
O=C(CCCOc1ccc(Br)cc1)Nc1ccc(S(=O)(=O)N2CCOCC2)cc1,14,-4,35*,.,27
CNC(=O)C1CCCN1S(=O)(=O)c1ccc(OC)cc1 (stereo not given),8,-1,0,-8,-12
COC(=O)c1cnn(-c2nc3c(C)cccc3s2)c1C,0,0,5,-16,-12
CCN(Cc1ccccc1)S(=O)(=O)c1ccccc1Br,29,-7,-15,.,-10
COc1ccc(Br)cc1CNC(=O)c1ccc2c(c1)N(C)CCS2,57*,.,-17,-2,-24
CC(C)=C(NC(=O)c1ccccc1)C(=O)NC(Cc1ccccc1)C(=O)O (stereo not given),15,-1,0,0,-10
CCN(c1ccccc1)S(=O)(=O)c1ccc(C(=O)Nc2ccncc2)cc1,26,-8,7,.,4
CC(C)(C)OC(=O)NCCCCCNC(=O)c1[nH]cnc1C(=O)N[C@@H](Cc1ccccc1)C(=O)OC(C)(C)C,3,.,40*,.,41
CS(=O)(=O)c1ccc(C(=O)OCC(=O)NC23CC4CC(CC(C4)C2)C3)cc1[N+](=O)[O-],26,-9,68*,15,42*
O=C(O)c1ccc(S(=O)(=O)c2ccc([N+](=O)[O-])cc2[N+](=O)[O-])cc1,57*,-10,1,4,-7
SMILES,OX1R antag-1,GalR3 antagonist,CHO parental Ca,GPR7 antag,OX1R antag-2
Cc1ccc2nc(NC(=O)c3ccccn3)sc2c1,29,-7,27*,1,33
COc1ccc(N=Nc2n(C)c3ccccc3[n+]2C)cc1,.,.,.,4,.
CNc1snc(C)c1C(=O)OCC(=O)NCc1ccccc1OC,2,-5,-20,.,-21
COc1cc(/C=N/NC(=O)Cc2ccccc2)cc([N+](=O)[O-])c1O,54*,-8,-2,-15,0
COC(=O)CSc1nc(-c2ccccc2)nc2ccccc12,74*,-2,-19,-10,-10
O=[N+]([O-])c1ccc(N2CCN(CCO)CC2)c2ncccc12,40,5,1,2,-1
COc1ccc(N(C)S(=O)(=O)c2cccc(C(=O)Nc3cccc(C(=O)NC4CC4)c3)c2)cc1,8,-6,-16,.,-5
Cc1ccc(NC(=O)c2ccc(CSc3nnc(C)s3)cc2)cc1,10,-4,40*,1,-1
COc1cc(CNCC(C)C)cc(Br)c1OCC(=O)Nc1ccccc1,4,-6,-21,18*,-15
CN(c1ccccc1)S(=O)(=O)c1cccc(C(=O)NNC(=O)c2ccccc2)c1,46*,-4,31,-9,9
Cc1ccc(S(=O)(=O)c2nc(/C=C/c3ccccc3)oc2N2CCC(C(N)=O)CC2)cc1,.,-8,.,.,.
Cc1ccc(OCCSc2nc3ccccc3n2CC(=O)O)cc1C,43*,-11,-12,-6,-4
C=CCSc1nnc(-c2cc3c(-c4ccccc4)nn(C)c3s2)n1C,75*,0,-29,-6,-4
c1ccc(-c2nc3c(ccc4ccccc43)[nH]2)nc1,71*,-4,-13,2,-9
Cc1ccc(Cl)cc1N1CCN(C(=O)C2CCN(S(=O)(=O)c3c(C)nn(C)c3C)CC2)CC1,12,-4,35*,9,25
COc1ccc(CNC(=O)CCSCc2cccc(Cl)c2)c(OC)c1,23,-1,-21,3,-25
C=CCn1c(=N)n(CC(=O)c2cccc([N+](=O)[O-])c2)c2ccccc21,39*,-2,-6,0,-21
O=C(CN1C(=O)/C(=C\c2ccccc2Cl)Oc2ccccc21)NCc1cccnc1,72*,-1,-24,-20,-16
CCC1CCCCN1C(=O)c1noc(C(C)C)c1[N+](=O)[O-] (stereo not given),24,-10,-3,19*,-19
COc1cc2c(cc1OC)/C(=C/C(=O)c1ccc(F)cc1)NCC2,5,15*,-16,-11,-46
O=C(C(=O)N1CCC(CNS(=O)(=O)c2ccccc2OC(F)(F)F)CC1)c1cccs1,.,1,.,.,.
COc1ccc(OC)c(NC(=O)CS(=O)(=O)Cc2nc(-c3ccccc3C)oc2C)c1,72*,.,-20,-1,2
Cc1nn(-c2ccccc2)c(Cl)c1CN(C(=O)CCl)c1cccc2ccccc12,23,-10,-12,32*,-19
N#Cc1cccc(C#N)c1Oc1ccc(S(=O)(=O)Nc2ccc(Cl)cc2)cc1,13,4,43*,15,13
O=C(Nc1cccc(Cl)c1)C1CCCN(S(=O)(=O)c2ccc(F)cc2)C1 (stereo not given),42*,-7,-17,-4,-5
COc1ccc(CNC(=O)CN2C(=O)NC(c3ccccc3)(c3ccccc3)C2=O)cc1,15,-8,-21,.,-1
CN(C)CCCNS(=O)(=O)c1ccc(Cl)s1,19,-7,-4,2,-11
COc1ccc(OCCN2CCC(C(=O)NC(c3ccsc3)c3ccccc3C)CC2)cc1 (stereo not given),.,-6,.,.,.
